From ChEMBL document CHEMBL1128547, “Selective inhibitors of Candida albicans dihydrofolate reductase: activity and selectivity of 5-(arylthio)-2,4-diaminoquinazolines” (J Med Chem, 1995)
Values after ≈ are worked out from the molar mass of the structure shown.

Columns and labels:
Candida albicans [1] = experiment: Minimum inhibitory concentration required to inhibit Candida albicans (in vitro); assay type: functional
Summary of the method: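 Broth dilution in defined medium (NH4Cl, K2HPO4, MgSO4, sodium citrate, PIPES, biotin, glucose; pH 7.1), strain P712 from frozen log-phase stocks. Inoculum 4500 CFU per 3 mL tube, final drug 50–0.01 μg/mL, or microtiter wells (0.05 mL) with 4-fold dilutions. 28 °C, 160 rpm, 20–24 h.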

Candida albicans [2] = experiment: Ratio of I50 evaluated for inhibition of DHFR in humans to Candida albicans
Summary of the method: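 Selectivity index is the human DHFR I50 divided by the C. albicans DHFR I50. The C. albicans enzyme (E. coli-expressed, 0.2 nM) was run in 0.1 M imidazole chloride, pH 6.4. Recombinant human enzyme (2 nM) was run in 50 mM Sorenson's phosphate, pH 7.0. Enzyme, NADPH and inhibitor were preincubated 2 min before substrate was added. I50 came from linear regression of % inhibition of steady-state velocity vs log concentration.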

Structure (SMILES)	MIC (Candida albicans [1]) [µg/mL]	Selectivity index (Candida albicans [2])
Cc1ccc(Sc2cccc3nc(N)nc(N)c23)cc1	0.25 (≈ 0.885 µM)	–
CCC(C)(C)c1ccc(Sc2cccc3nc(N)nc(N)c23)cc1	10 (≈ 29.5 µM)	10
Nc1nc(N)c2c(Sc3ccc(C(F)(F)F)cc3)cccc2n1	25 (≈ 74.3 µM)	5
Nc1nc(N)c2c(Sc3ccc([N+](=O)[O-])cc3)cccc2n1	50 (≈ 160 µM)	100
CCOc1ccc2nc(N)nc(N)c2c1Sc1ccc(C(C)(C)C)cc1	1 (≈ 2.71 µM)	–
CCN(CC)c1ccc(Sc2cccc3nc(N)nc(N)c23)cc1	2.5 (≈ 7.36 µM)	–
COc1ccccc1Sc1cccc2nc(N)nc(N)c12	10 (≈ 33.5 µM)	4
COc1cc(NCc2ccc3nc(N)nc(N)c3c2C)cc(OC)c1OC [TRIMETREXATE]	> 50	–
CC(C)(C)c1ccc(Sc2cccc3nc(N)nc(N)c23)cc1	0.1 (≈ 0.308 µM)	–
COc1cc(Sc2cccc3nc(N)nc(N)c23)cc(OC)c1OC	5 (≈ 13.9 µM)	–
Nc1nc(N)c2c(Sc3ccc(Br)cc3)cccc2n1	0.25 (≈ 0.72 µM)	100
CC(C)c1ccc(Sc2cccc3nc(N)nc(N)c23)cc1	0.25 (≈ 0.805 µM)	–
COc1cccc(Sc2cccc3nc(N)nc(N)c23)c1	0.25 (≈ 0.838 µM)	–
N#Cc1ccc(Sc2cccc3nc(N)nc(N)c23)cc1	> 50	100
COc1cc(Cc2cnc(N)nc2N)cc(OC)c1OC [TRIMETHOPRIM]	> 50	–
COc1ccc(Sc2cccc3nc(N)nc(N)c23)cc1OC	> 50	79

Structure (SMILES)	MIC (Candida albicans [1]) [µg/mL]	Selectivity index (Candida albicans [2])
Nc1nc(N)c2c(Sc3ccc(O)cc3)cccc2n1	10 (≈ 35.2 µM)	5
Nc1nc(N)c2c(Sc3ccccc3Cl)cccc2n1	1 (≈ 3.3 µM)	2
CCc1nc(N)nc(N)c1-c1ccc(Cl)cc1 [PYRIMETHAMINE]	> 50	–
CCCCCCc1ccc(Sc2cccc3nc(N)nc(N)c23)cc1	50 (≈ 142 µM)	–
COc1ccc(Sc2cccc3nc(N)nc(N)c23)cc1	0.25 (≈ 0.838 µM)	–
CC(C)(C)c1ccc(Sc2c(C#N)ccc3nc(N)nc(N)c23)cc1	> 5	–
Nc1nc(N)c2c(Sc3ccc(F)cc3)cccc2n1	0.25 (≈ 0.873 µM)	40
Nc1nc(N)c2c(Sc3cccc(Cl)c3)cccc2n1	0.5 (≈ 1.65 µM)	6
Nc1nc(N)c2c(Sc3ccccc3)cccc2n1	0.05 (≈ 0.186 µM)	–
CC(C)(C)c1ccc(Sc2c(N)ccc3nc(N)nc(N)c23)cc1	5 (≈ 14.7 µM)	–
Nc1nc(N)c2c(Sc3ccc(N4CCOCC4)cc3)cccc2n1	> 50	–
Nc1nc(N)c2c(Sc3ccc(C4CCCCC4)cc3)cccc2n1	1 (≈ 2.85 µM)	> 200
CC(C)COc1ccc2nc(N)nc(N)c2c1Sc1ccc(C(C)(C)C)cc1	0.8 (≈ 2.02 µM)	10
COc1ccc(OC)c(Cc2cnc3nc(N)nc(N)c3c2C)c1 [PIRITREXIM]	> 10	–
Nc1ccc(Sc2cccc3nc(N)nc(N)c23)cc1	2.5 (≈ 8.82 µM)	5
Nc1nc(N)c2c(Sc3ccc(Cl)cc3)cccc2n1	0.5 (≈ 1.65 µM)	–
